Where a SMILES comes first, the peptide text is derived from it. The star is where a group is joined. X1 = COc1cccc2c1C(=O)c1c(O)c3c(c(O)c1C2=O)C[C@@](O)(/C(C)=N/OCC(=O)*)C[C@@H]3O[C@H]1C[C@H](N)[C@H](O)[C@H](C)O1
What was measured:
NCI-H1650 = assay: Cytostatic activity against human NCI-H1650 cells preincubated for 24 hrs under serum free condition followed by compound washout and further incubation for 48 hrs in presence of serum by MTT assay; format: functional, cell-based
Summary of the method: (§1)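 Cells were grown at 37 °C in 5% CO2 in medium with 10% heat-inactivated FBS (20% for OVCAR-3) plus penicillin/streptomycin. The medium was RPMI-1640 for most lines, DMEM for U-87 MG and MRC-5, and IMDM for PE/CA-PJ lines. Seeding was 3×10^3–10×10^3 cells per well. Cells had 24 h compound exposure, a wash, and 48 h further culture. Read-out was MTT, normalized to untreated cells and fitted by nonlinear regression for IC50.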

[1] = Potency index, ratio of compound IC50 to Daunomycin IC50 for human WM983B cells preincubated for 24 hrs under serum free condition followed by compound washout and further incubation for 48 hrs in presence of serum by MTT assay; format: functional
PC-3 [2] = assay: Cytostatic activity against human PC3 cells preincubated for 24 hrs under serum free condition followed by compound washout and further incubation for 48 hrs in presence of serum by MTT assay; format: functional, cell-based; summary of the method: as §1
[3] = Stability in human plasma assessed as parent compound remaining at 30 uM measured after 1 hr by LC/MS analysis; format: ADME, cell-free
Summary of the method: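 Conjugates were incubated in 90% human plasma from a healthy volunteer. Samples were taken at 0, 5 and 60 min and analysed by HPLC-MS.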

[4] = Cytostatic activity against human PECAPJ41 cells preincubated for 24 hrs under serum free condition followed by compound washout and further incubation for 48 hrs in presence of serum by MTT assay; format: functional, cell-based; summary of the method: as §1
4T1 [5] = assay: Potency index, ratio of compound IC50 to Daunomycin IC50 for mouse 4T1 cells preincubated for 24 hrs under serum free condition followed by compound washout and further incubation for 48 hrs in presence of serum by MTT assay; format: functional
U-87 MG = assay: Potency index, ratio of compound IC50 to Daunomycin IC50 for human U87 cells preincubated for 24 hrs under serum free condition followed by compound washout and further incubation for 48 hrs in presence of serum by MTT assay; format: functional, U-87MG ATCC
DU-145 [6] = assay: Cytostatic activity against human DU145 cells preincubated for 24 hrs under serum free condition followed by compound washout and further incubation for 48 hrs in presence of serum by MTT assay; format: functional, cell-based; summary of the method: as §1
B16 = assay: Cytostatic activity against mouse B16 cells preincubated for 24 hrs under serum free condition followed by compound washout and further incubation for 48 hrs in presence of serum by MTT assay; format: functional, cell-based; summary of the method: as §1
DU-145 [7] = assay: Potency index, ratio of compound IC50 to Daunomycin IC50 for human DU145 cells preincubated for 24 hrs under serum free condition followed by compound washout and further incubation for 48 hrs in presence of serum by MTT assay; format: functional
NCI-H1975 = assay: Cytostatic activity against human NCI-H1975 cells preincubated for 24 hrs under serum free condition followed by compound washout and further incubation for 48 hrs in presence of serum by MTT assay; format: functional, cell-based; summary of the method: as §1
MRC5 = assay: Cytostatic activity against human MRC5 cells preincubated for 24 hrs under serum free condition followed by compound washout and further incubation for 48 hrs in presence of serum by MTT assay; format: ADME, cell-based; summary of the method: as §1
[8] = Drug uptake in human HT-29 cells cytoplasm at 50 uM after 90 mins by fluorescence based confocal microscopic analysis; format: ADME, subcellular; settings: ht-29, 1.5 h
Summary of the method: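 HT-29 cells were incubated with 50 µM compound in RPMI for 90 min. Imaging was by confocal microscopy, with Dau detected at 550–600 nm emission.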

MCF7 [9] = assay: Potency index, ratio of compound IC50 to Daunomycin IC50 for human MCF7 cells preincubated for 24 hrs under serum free condition followed by compound washout and further incubation for 48 hrs in presence of serum by MTT assay; format: functional
4T1 [10] = assay: Cytostatic activity against mouse 4T1 cells preincubated for 24 hrs under serum free condition followed by compound washout and further incubation for 48 hrs in presence of serum by MTT assay; format: functional, cell-based; summary of the method: as §1
[11] = Potency index, ratio of compound IC50 to Daunomycin IC50 for human M24 cells preincubated for 24 hrs under serum free condition followed by compound washout and further incubation for 48 hrs in presence of serum by MTT assay; format: functional
PANC-1 [12] = assay: Cytostatic activity against human PANC1 cells preincubated for 24 hrs under serum free condition followed by compound washout and further incubation for 48 hrs in presence of serum by MTT assay; format: functional, cell-based; summary of the method: as §1
HepG2 = assay: Cytostatic activity against human HepG2 cells preincubated for 24 hrs under serum free condition followed by compound washout and further incubation for 48 hrs in presence of serum by MTT assay; format: functional, cell-based; summary of the method: as §1
[13] = Potency index, ratio of compound IC50 to Daunomycin IC50 for human PECAPJ41 cells preincubated for 24 hrs under serum free condition followed by compound washout and further incubation for 48 hrs in presence of serum by MTT assay; format: functional
PC-3 [14] = assay: Potency index, ratio of compound IC50 to Daunomycin IC50 for human PC3 cells preincubated for 24 hrs under serum free condition followed by compound washout and further incubation for 48 hrs in presence of serum by MTT assay; format: functional
PANC-1 [15] = assay: Potency index, ratio of compound IC50 to Daunomycin IC50 for human PANC1 cells preincubated for 24 hrs under serum free condition followed by compound washout and further incubation for 48 hrs in presence of serum by MTT assay; format: functional
MCF7 [16] = assay: Cytostatic activity against human MCF7 cells preincubated for 24 hrs under serum free condition followed by compound washout and further incubation for 48 hrs in presence of serum by MTT assay; format: functional, cell-based; summary of the method: as §1
[17] = Drug metabolism in rat liver lysosomes homogenate assessed as Dau-containing metabolite formation at 0.05 ug/ul after 24 hrs by LC-MS analysis; format: ADME, subcellular, Lysosome; settings: tissue homogenate
Summary of the method: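 Conjugates and rat liver lysosomal homogenate were each used at 0.05 µg/µL. Samples were taken at 0, 1, 3, 6 and 24 h. Metabolites were identified by LC-MS on a C18 column with a formic acid/acetonitrile gradient.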

MDA-MB-231 = assay: Potency index, ratio of compound IC50 to Daunomycin IC50 for human MDA-MB-231 cells preincubated for 24 hrs under serum free condition followed by compound washout and further incubation for 48 hrs in presence of serum by MTT assay; format: functional
CT26.WT = assay: Potency index, ratio of compound IC50 to Daunomycin IC50 for mouse CT26.WT cells preincubated for 24 hrs under serum free condition followed by compound washout and further incubation for 48 hrs in presence of serum by MTT assay; format: functional
WiDr = assay: Potency index, ratio of compound IC50 to Daunomycin IC50 for human WiDr cells preincubated for 24 hrs under serum free condition followed by compound washout and further incubation for 48 hrs in presence of serum by MTT assay; format: functional
OVCAR-3 = assay: Cytostatic activity against human OVCAR3 cells preincubated for 24 hrs under serum free condition followed by compound washout and further incubation for 48 hrs in presence of serum by MTT assay; format: functional, cell-based; summary of the method: as §1

COc1cccc2c1C(=O)c1c(O)c3c(c(O)c1C2=O)C[C@@](O)(/C(C)=N/OCC(=O)N[C@@H](CC(C)C)C(=O)N[C@@H](CCCNC(=N)N)C(=O)N[C@@H](CCCNC(=N)N)C(=O)N[C@@H](Cc1ccc(O)cc1)C(=O)N[C@H](C(=O)N[C@@H](Cc1cnc[nH]1)C(=O)N[C@@H](CC(C)C)C(=O)N[C@@H](Cc1ccccc1)C(=O)N[C@@H](Cc1ccc(O)cc1)C(=O)N[C@@H](C)C(=O)N[C@H](C(N)=O)[C@@H](C)O)C(C)C)C[C@@H]3O[C@H]1C[C@H](N)[C@H](O)[C@H](C)O1 (X1-LRRYVHLFYAT-NH2)
IC50 (NCI-H1650): 2.9 µM
Ratio IC50 [1]: 114.6
IC50 (PC-3 [2]): 5.9 µM
Stability [3]: Stable
IC50 [4]: 4.3 µM
Ratio IC50 (4T1 [5]): 284.6
Ratio IC50 (U-87 MG): 236.9
IC50 (DU-145 [6]): 3.5 µM
IC50 (B16): 3 µM
Ratio IC50 (DU-145 [7]): 142.3
IC50 (NCI-H1975): 3.7 µM
IC50 (MRC5): 52.1 µM
Drug uptake [8]: Active
Ratio IC50 (MCF7 [9]): 38.8
IC50 (4T1 [10]): 11.6 µM
Ratio IC50 [11]: 61.7
IC50 (PANC-1 [12]): 26.9 µM
IC50 (HepG2): 4.7 µM
Ratio IC50 [13]: 165.7
Ratio IC50 (PC-3 [14]): 226.7
Ratio IC50 (PANC-1 [15]): 57.7
IC50 (MCF7 [16]): 11.1 µM
Drug metabolism [17]: Metabolite_Detected
Ratio IC50 (MDA-MB-231): 86.6
Ratio IC50 (CT26.WT): 66
Ratio IC50 (WiDr): 62.8
IC50 (OVCAR-3): 11.3 µM
